Measurements published in ChEMBL document CHEMBL1122797, “Benzisoxazolones: antimicrobial and antileukemic activity” (1984).
≈ marks a conversion by molar mass, not a printed value. Where “and” joins values, the source holds several entries; their conditions need not be identical. Identical values can stand only once. Calls of active or inactive are those of the source. No cut-off for these calls is given here.

Key:
Proteus vulgaris [1] = assay: Evaluation of in vitro antimicrobial activity with an agar diffusion assay against Proteus vulgaris; format: functional
Outline: (§1)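 Agar diffusion assay. A standard antibiotic was run to validate the assays, with data reproducible to ± 3 mm between assays.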

[2] = Evaluation of in vitro antimicrobial activity with an agar diffusion assay against Salmonella schottmuelleri; format: functional; outline: as §1
L1210 [3] = assay: In vitro antileukemic (cytotoxic) activity against L1210 cells in suspension.; format: functional, Mus musculus; details: for IC50: Mus musculus, L1210, read-out: ID50 (the source's name)
Pseudomonas aeruginosa [4] = assay: Evaluation of in vitro antimicrobial activity with an agar diffusion assay against Pseudomonas aeruginosa; format: functional; outline: as §1
Escherichia coli [5] = assay: Evaluation of in vitro antimicrobial activity with an agar diffusion assay against Escherichia coli; format: functional; outline: as §1
Staphylococcus aureus [6] = assay: Evaluation of in vitro antimicrobial activity with an agar diffusion assay against Staphylococcus aureus; format: functional; outline: as §1
Pseudomonas = assay: Evaluation of in vitro antimicrobial activity with an agar diffusion assay against Pseudomonas fluorescence; format: functional; outline: as §1
[7] = test system: Saccharomyces pastorianus; assay: Evaluation of in vitro antimicrobial activity with an agar diffusion assay against Saccharomyces pastorianus; format: functional; outline: as §1
Bacillus subtilis = assay: Evaluation of in vitro antimicrobial activity with an agar diffusion assay against Bacillus subtilis; format: functional; outline: as §1
Penicillium oxalicum = assay: Evaluation of in vitro antimicrobial activity with an agar diffusion assay against Penicillium oxalicum; format: functional, pencillium oxalicum; outline: as §1
Klebsiella pneumoniae [8] = assay: Evaluation of in vitro antimicrobial activity with an agar diffusion assay against Klebsiella pneumoniae; format: functional; outline: as §1
Micrococcus luteus = assay: Evaluation of in vitro antimicrobial activity with an agar diffusion assay against Micrococcus luteus; format: functional; outline: as §1
Serratia marcescens = assay: In vitro evaluation of antimicrobial activity with microplate broth dilution assay against Serratia marcescens UC131; format: functional
Outline: (§2)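 Serial twofold dilutions prepared in modified brain heart infusion broth in microplate wells. Each well inoculated with standardized cell suspension to ~10^6 viable cells per mL of drug-supplemented medium. Plates incubated 37 °C for 20 h. MIC read as lowest concentration inhibiting visible growth.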

Providencia stuartii = assay: In vitro evaluation of antimicrobial activity with microplate broth dilution assay against Providencia stuartii UC6570; format: functional; outline: as §2
[9] = In vitro evaluation of antimicrobial activity with microplate broth dilution assay against Salmonella schottmuelleri UC126; format: functional; outline: as §2
Klebsiella pneumoniae [10] = assay: In vitro evaluation of antimicrobial activity with microplate broth dilution assay against Klebsiella pneumoniae UC58; format: functional; outline: as §2
Shigella flexneri = assay: In vitro evaluation of antimicrobial activity with microplate broth dilution assay against Shigella flexneri UC143; format: functional; outline: as §2
L1210 [11] = assay: In vitro evaluation of the antileukemic (cytotoxic) activity against L1210 cells in suspension; format: functional, Mus musculus
Staphylococcus aureus [12] = assay: In vitro evaluation of antimicrobial activity with microplate broth dilution assay against Staphylococcus aureus UC76; format: functional; outline: as §2
Proteus mirabilis = assay: In vitro evaluation of antimicrobial activity with microplate broth dilution assay against Proteus mirabilis UC6671; format: functional; outline: as §2
Escherichia coli [13] = assay: In vitro evaluation of antimicrobial activity with microplate broth dilution assay against Escherichia coli UC45; format: functional; outline: as §2
Salmonella typhi = assay: In vitro evaluation of antimicrobial activity with microplate broth dilution assay against Salmonella typhi UC215; format: functional, Salmonella enterica subsp. enterica serovar Typhi; details: Salmonella enterica
Outline: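 Twofold serial dilutions in modified brain heart infusion broth in microplate wells, each inoculated with standardized cell suspension to about 10^6 viable cells/mL final. Incubated 37 °C for 20 h. MIC read as the lowest concentration inhibiting visible growth.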

Pseudomonas aeruginosa [14] = assay: In vitro evaluation of antimicrobial activity with microplate broth dilution assay against Pseudomonas aeruginosa UC95; format: functional; outline: as §2
Proteus vulgaris [15] = assay: In vitro evaluation of antimicrobial activity with microplate broth dilution assay against Proteus vulgaris UC93; format: functional; outline: as §2
Pseudomonas aeruginosa [16] = assay: Evaluation of in vitro antimicrobial activity with an agar diffusion assay against Pseudomonas aeruginosa; Inactive; format: functional, organism-based; outline: as §1
Enterococcus faecalis [17] = assay: In vitro evaluation of antimicrobial activity with microplate broth dilution assay against Streptococcus faecalis UC694
Enterococcus faecalis [18] = assay: In vitro evaluation of antimicrobial activity with microplate broth dilution assay against Streptococcus faecalis UC694; format: functional, streptococcus feacal; outline: as §2

Compound	Zone of inhibition (Proteus vulgaris [1])	Zone of inhibition [2]	ID50 (L1210 [3])	Zone of inhibition (Pseudomonas aeruginosa [4])	Zone of inhibition (Escherichia coli [5])	Zone of inhibition (Staphylococcus aureus [6])	Zone of inhibition (Pseudomonas)	Zone of inhibition (Bacillus subtilis)	Zone of inhibition (Penicillium oxalicum)	Zone of inhibition (Klebsiella pneumoniae [8])	Zone of inhibition (Micrococcus luteus)	other results
Oc1onc2ccccc12	30 mm	26 mm	3.1 µg/mL and 8 µg/mL	30 mm	25 mm	15 mm	35 mm	22 mm	41 mm	26 mm	27 mm	Zone of inhibition [7]: 16 mm
CC(C)C(=O)OCn1oc(=O)c2ccccc21	24 mm	23 mm		22 mm	17 mm	17 mm	33 mm	17 mm	29 mm	22 mm	22 mm	
O=C(COc1ccccc1)OCn1oc(=O)c2ccccc21	21 mm	20 mm		19 mm	18 mm	15 mm	31 mm	20 mm	24 mm	22 mm	19 mm	
CNC(=O)OCn1oc(=O)c2ccccc21	32 mm	28 mm		39 mm	30 mm		33 mm	16 mm	46 mm	23 mm	33 mm	MIC (Serratia marcescens): 3.9 µg/mL (≈ 17.6 µM); MIC (Providencia stuartii): 62.5 µg/mL (≈ 281 µM); MIC [9]: 31.2 µg/mL (≈ 140 µM); MIC (Klebsiella pneumoniae [10]): 62.5 µg/mL (≈ 281 µM); IC50 (L1210 [3]): 3.5 µg/mL (≈ 15.8 µM); MIC (Shigella flexneri): 31.2 µg/mL (≈ 140 µM); ID90 (L1210 [11]): 8.6 µg/mL (≈ 38.7 µM); MIC (Staphylococcus aureus [12]): 62.5 µg/mL (≈ 281 µM); MIC (Proteus mirabilis): 31.2 µg/mL (≈ 140 µM); MIC (Escherichia coli [13]): 31.2 µg/mL (≈ 140 µM); MIC (Salmonella typhi): 15.6 µg/mL (≈ 70.2 µM); MIC (Pseudomonas aeruginosa [14]): 15.6 µg/mL (≈ 70.2 µM); MIC (Proteus vulgaris [15]): 15.6 µg/mL (≈ 70.2 µM)
CS(=O)(=O)n1oc(=O)c2ccccc21			3.7 µg/mL and 8.6 µg/mL	31 mm								
CC(C)(C)C(=O)OCn1oc(=O)c2ccccc21	18 mm	22 mm		20 mm	17 mm	18 mm	30 mm	18 mm	31 mm	21 mm	18 mm	
Cn1oc(=O)c2ccccc21												Zone of inhibition (Pseudomonas aeruginosa [16]): inactive
COCn1oc(=O)c2ccccc21												Zone of inhibition (Pseudomonas aeruginosa [16]): inactive
O=c1on(CO)c2ccccc12												MIC (Serratia marcescens): 2 µg/mL (≈ 12.1 µM); MIC (Providencia stuartii): 31.2 µg/mL (≈ 189 µM); MIC [9]: 31.2 µg/mL (≈ 189 µM); MIC (Klebsiella pneumoniae [10]): 31.6 µg/mL (≈ 191 µM); MIC (Shigella flexneri): 15.6 µg/mL (≈ 94.5 µM); MIC (Enterococcus faecalis [17]): 250 µg/mL (≈ 1510 µM); MIC (Staphylococcus aureus [12]): 62.5 µg/mL (≈ 378 µM); MIC (Proteus mirabilis): 15.6 µg/mL (≈ 94.5 µM); MIC (Escherichia coli [13]): 15.6 µg/mL (≈ 94.5 µM); MIC (Salmonella typhi): 7.8 µg/mL (≈ 47.2 µM); MIC (Pseudomonas aeruginosa [14]): 7.8 µg/mL (≈ 47.2 µM); MIC (Proteus vulgaris [15]): 3.9 µg/mL (≈ 23.6 µM)
CC(=O)OCn1oc(=O)c2ccccc21	25 mm	22 mm		32 mm	26 mm	15 mm	32 mm	24 mm	43 mm	24 mm	24 mm	MIC (Serratia marcescens): 15.6 µg/mL (≈ 75.3 µM); MIC (Providencia stuartii): 125 µg/mL (≈ 603 µM); MIC [9]: 62.5 µg/mL (≈ 302 µM); MIC (Klebsiella pneumoniae [10]): 62.5 µg/mL (≈ 302 µM); IC50 (L1210 [3]): 5.1 µg/mL (≈ 24.6 µM); MIC (Shigella flexneri): 62.5 µg/mL (≈ 302 µM); ID90 (L1210 [11]): 19 µg/mL (≈ 91.7 µM); MIC (Staphylococcus aureus [12]): > 250 µg/mL; Zone of inhibition [7]: 17 mm; MIC (Proteus mirabilis): 62.5 µg/mL (≈ 302 µM); MIC (Escherichia coli [13]): 125 µg/mL (≈ 603 µM); MIC (Salmonella typhi): 62.5 µg/mL (≈ 302 µM); MIC (Enterococcus faecalis [18]): > 250 µg/mL; MIC (Proteus vulgaris [15]): 15.6 µg/mL (≈ 75.3 µM)
CC(=O)n1oc(=O)c2ccccc21	23 mm	20 mm	3.4 µg/mL and 8.7 µg/mL	38 mm	26 mm		31 mm	24 mm	49 mm	20 mm	18 mm	Zone of inhibition [7]: 21 mm
CNC(=O)n1oc(=O)c2ccccc21	19 mm		4.9 µg/mL and 14 µg/mL	24 mm						16 mm		
O=C(NCCCCCI)n1oc(=O)c2ccccc21			3.7 µg/mL and 8.6 µg/mL									Zone of inhibition (Pseudomonas aeruginosa [16]): inactive
O=C(CCCCCI)OCn1oc(=O)c2ccccc21	15 mm		19 µg/mL (≈ 48.8 µM)	17 mm			23 mm	15 mm	26 mm			
CCCCCCCCCCCCCCCC(=O)OCn1oc(=O)c2ccccc21												Zone of inhibition (Pseudomonas aeruginosa [16]): inactive
Cc1ccc(C(=O)OCn2oc(=O)c3ccccc32)cc1	22 mm	17 mm		22 mm	18 mm		20 mm	20 mm	24 mm	21 mm		IC50 (L1210 [3]): 4.6 µg/mL (≈ 16.2 µM); ID90 (L1210 [11]): 17 µg/mL (≈ 60 µM)
